Data published in ChEMBL document CHEMBL2203201, “Synthesis and antimalarial evaluation of a screening library based on a tetrahydroanthraquinone natural product scaffold” (Bioorg Med Chem, 2012).
Values after ≈ are worked out from the molar mass of the structure shown.

Columns and labels:
Plasmodium falciparum [1] = experiment: Antimalarial activity against chloroquine-resistant ring stage plasmodium falciparum Dd2 infected in erythrocytes assessed as [3H]hypoxanthine incorporation after 48 hrs by liquid scintillation counting; format: functional, organism-based
Method in brief: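 Infected erythrocytes at 0.5% parasitemia and 2.5% hematocrit were plated into serial dilutions of test compound or chloroquine control. After 48 h under standard culture conditions, 0.5 μCi 3H-hypoxanthine was added per well and incubation continued 24 h. Cells were harvested onto filter mats and counted by scintillation. Inhibition was set against 0.5% DMSO controls, and IC50 was obtained by linear interpolation. Mean ± SD of three independent triplicate experiments.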

Plasmodium falciparum [2] = experiment: Antimalarial activity against chloroquine-sensitive ring stage plasmodium falciparum 3D7 infected in erythrocytes assessed as [3H]hypoxanthine incorporation after 48 hrs by liquid scintillation counting; format: functional, organism-based
Method in brief: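 P. falciparum 3D7-infected type O+ erythrocytes (0.5% parasitemia, 2.5% hematocrit) incubated with serial dilutions for 48 h under standard culture conditions. 0.5 μCi 3H-hypoxanthine then added and culture continued a further 24 h. Incorporation counted by liquid scintillation against 0.5% DMSO controls. IC50 by linear interpolation of inhibition curves. Mean of three independent experiments, each in triplicate, ±SD.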

NFF = experiment: Cytotoxicity against human NFF cells after 3 days by sulforhodamine B assay; format: cell-based; details: 72 h
Method in brief: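 Neonatal foreskin fibroblasts grown in RPMI 1640 with 10% FCS and 1% streptomycin at 37 °C, 5% CO2, kept in log phase. Seeded at 3000/well and grown 24 h before treatment. Compounds diluted from DMSO into medium (≤1% DMSO); controls got matching DMSO. After 3 days, PBS wash, fixation in methylated spirits, total protein by sulforhodamine B. Triplicate, three independent experiments.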

[3] = Selectivity index, ratio of IC50 for human NFF cells to IC50 for chloroquine-sensitive ring stage plasmodium falciparum 3D7
Staphylococcus aureus = experiment: Antibacterial activity against Staphylococcus aureus; format: functional, organism-based
Pseudomonas aeruginosa = experiment: Antibacterial activity against Pseudomonas aeruginosa; format: functional, organism-based

Structure (SMILES) | IC50 (Plasmodium falciparum [2]) [µM] | IC50 (Plasmodium falciparum [1]) [µM] | IC50 (NFF) [µM] | Ratio IC50 [3] | IC50 (Staphylococcus aureus) [µg/mL] | IC50 (Pseudomonas aeruginosa) [µg/mL]
COc1cc(O)c2c(c1O)C(=O)c1cc(C)ccc1C2=O [AUSTROCORTIRUBIN] | > 50 | > 50 | 76 | – | – | –
C[C@]1(O)Cc2c(O)c3c(c(O)c2[C@@H](O)C1)C(=O)C=C(NCCN1CCCC1)C3=O | 6.3 | – | 15.9 | 2.5 | – | –
COC1=CC(=O)c2c(O)c3c(c(O)c2C1=O)C[C@@](C)(O)C[C@@H]3O | 4.7 | 11.1 | 43.7 | 9.3 | – | –
CNC1=CC(=O)c2c(O)c3c(c(O)c2C1=O)C[C@](C)(O)C[C@@H]3O | 6.9 | – | 59.1 | 8.6 | – | –
CC(C)(C)OC(=O)NCCCNC1=CC(=O)c2c(O)c3c(c(O)c2C1=O)C[C@](C)(O)C[C@@H]3O | 6.7 | – | 36.5 | 5.4 | – | –
COC1=CC(=O)c2c(O)c3c(c(O)c2C1=O)C[C@](C)(O)CC3 | 4.5 | 5.2 | 54.6 | 12.1 | – | –
COCCNC1=CC(=O)c2c(O)c3c(c(O)c2C1=O)C[C@](C)(O)C[C@@H]3O | 10.3 | – | 84.3 | 8.2 | – | –
C[C@]1(O)Cc2c(O)c3c(c(O)c2[C@@H](O)C1)C(=O)C=C(NCc1ccccc1)C3=O | 7.4 | – | 10.7 | 1.4 | – | –
CCN(CC)CCCC(C)Nc1ccnc2cc(Cl)ccc12 (stereo unspecified) [CHLOROQUINE] | – | – | 37.3 | – | – | –
C[C@]1(O)Cc2c(O)c3c(c(O)c2[C@@H](O)C1)C(=O)C=C(NCCN1CCOCC1)C3=O | 15.8 | – | 62 | 3.9 | – | –
COC1=CC(=O)c2c(O)c3c(c(O)c2C1=O)C[C@](C)(O)C[C@@H]3O | 1.9 | 2.2 | 15.6 | 8.2 | 3 (≈ 9.37 µM) | > 50

Further lines, with some results ahead:

IC50 (Plasmodium falciparum [2]) [µM] | Structure (SMILES) | IC50 (Plasmodium falciparum [1]) [µM] | IC50 (NFF) [µM] | Ratio IC50 [3] | IC50 (Staphylococcus aureus) [µg/mL] | IC50 (Pseudomonas aeruginosa) [µg/mL]
4.3 | CCCNC1=CC(=O)c2c(O)c3c(c(O)c2C1=O)C[C@](C)(O)C[C@@H]3O | – | 78.8 | 18.3 | – | –
4.2 | C[C@]1(O)Cc2c(O)c3c(c(O)c2[C@@H](O)C1)C(=O)C=C(NCCc1ccc(Cl)cc1)C3=O | – | 66 | 15.7 | – | –
2.4 | C[C@]1(O)Cc2c(O)c3c(c(O)c2[C@@H](O)C1)C(=O)C=C(NCCc1ccc(O)cc1)C3=O | – | 23.3 | 9.7 | – | –
3.8 | C[C@]1(O)Cc2c(O)c3c(c(O)c2[C@@H](O)C1)C(=O)C=C(NCCc1ccccc1)C3=O | – | 3.5 | 0.9 | – | –
16.5 | C[C@]1(O)Cc2c(O)c3c(c(O)c2[C@@H](O)C1)C(=O)C=C(NCCCN)C3=O | – | 89.8 | 5.4 | – | –
